Source: paper PMC4924508 (Theranostics, 2016)
Square brackets hold non-standard residues; d marks the D form. Peptide text beside a SMILES is read from it. * marks the point of attachment. Biotin = O=C1N[C@H]2[C@H](CS[C@H]2CCCCC(=O)*)N1

Experiments:
[1] = system: CT-26 colon carcinoma tumors / M2-like TAMs; experiment: In vivo biodistribution study in CT-26 tumor model; parameters: species or system mouse; conditions: 20 min after injection, n = 5, result in words
Method in brief: (§1)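 Female BALB/c mice (6 week-old) received CT-26 cells in the right flank or 4T1 cells in the mammary fat pad, and were used 2 weeks later (tumor diameter ≤1.5 cm). Sulfo-Cy5-labeled test compound (2.24 nmol, PBS/10% DMSO) or PBS was injected retro-orbitally. After 20 min, mice were PBS-perfused. Tumors were enzymatically dissociated, Fc-blocked, stained for CD11b/Ly-6G/F4/80, PFA-fixed and run on flow cytometry. Subsets were compared by one-way ANOVA/Tukey.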

[2] = system: 4T1 breast carcinoma tumors / M2-like TAMs; experiment: In vivo biodistribution study in 4T1 tumor model; parameters: species or system mouse; conditions: 20 min after injection, n = 3, result in words
Method in brief: as §1

[3] = Serum stability study in normal mouse serum, MALDI-TOF MS; format: in vitro ADME; conditions: 37 °C, result in words

Molecule | protection against endolytic cleavage at the W10/W11 site in serum [3] | other results
CGYEQDPWGVRYWYGCkkk(k(N3)-sulfoCy5) (disulfide) [Cyclic M2pep(RY)-sulfoCy5] | – | intratumoral selectivity to M2-like TAMs over M1-like TAMs and CD11b- cells [1]: selectivity to M2-like TAMs over M1-like TAMs and non-TAM CD11b^- cells was observed; intratumoral uptake in M2-like TAMs (flow cytometry) [1]: significantly higher uptake in M2-like TAMs compared to M2pep-sulfoCy5; intratumoral accumulation in M2-like TAMs (flow cytometry) [2]: accumulated preferentially in M2-like TAMs
CC(=O)N[C@@H](Cc1ccc(O)cc1)C(=O)N[C@@H](CCC(=O)O)C(=O)N[C@@H](CCC(N)=O)C(=O)N[C@@H](CC(=O)O)C(=O)N1CCC[C@H]1C(=O)N[C@@H](Cc1c[nH]c2ccccc12)C(=O)NCC(=O)N[C@H](C(=O)N[C@@H](CCCCN)C(=O)N1CCC[C@H]1C(=O)N[C@@H](Cc1c[nH]c2ccccc12)C(=O)N[C@@H](Cc1ccc(O)cc1)C(=O)NCC(=O)NCC(=O)NCC(=O)N[C@@H](CO)C(=O)N[C@H](CCCCN)C(=O)N[C@H](CCCCN)C(=O)N[C@H](CCCCN)C(=O)N[C@@H](CCCCNC(=O)CCCC[C@@H]1SC[C@@H]2NC(=O)N[C@@H]21)C(N)=O)C(C)C [W10P] (Ac-YEQDPWGVKPWYGGGS[dK][dK][dK]K(Biotin)-NH2) | did not confer protection at the W10/W11 site | –
CC(=O)N[C@@H](Cc1ccc(O)cc1)C(=O)N[C@@H](CCC(=O)O)C(=O)N[C@@H](CCC(N)=O)C(=O)N[C@@H](CC(=O)O)C(=O)N1CCC[C@H]1C(=O)N[C@@H](Cc1c[nH]c2ccccc12)C(=O)NCC(=O)N[C@H](C(=O)N[C@@H](CCCCN)C(=O)N[C@@H](Cc1ccc(O)cc1)C(=O)N[C@@H](Cc1c[nH]c2ccccc12)C(=O)N[C@@H](Cc1ccc(O)cc1)C(=O)NCC(=O)NCC(=O)NCC(=O)N[C@@H](CO)C(=O)N[C@H](CCCCN)C(=O)N[C@H](CCCCN)C(=O)N[C@H](CCCCN)C(=O)N[C@@H](CCCCNC(=O)CCCC[C@@H]1SC[C@@H]2NC(=O)N[C@@H]21)C(N)=O)C(C)C [W10Y] (Ac-YEQDPWGVKYWYGGGS[dK][dK][dK]K(Biotin)-NH2) | did not confer protection at the W10/W11 site | –
CC(=O)N[C@@H](Cc1ccc(O)cc1)C(=O)N[C@@H](CCC(=O)O)C(=O)N[C@@H](CCC(N)=O)C(=O)N[C@@H](CC(=O)O)C(=O)N1CCC[C@H]1C(=O)N[C@@H](Cc1c[nH]c2ccccc12)C(=O)NCC(=O)N[C@H](C(=O)N[C@@H](CCCNC(=N)N)C(=O)N[C@@H](Cc1ccc(O)cc1)C(=O)N[C@@H](Cc1c[nH]c2ccccc12)C(=O)N[C@H](Cc1ccc(O)cc1)C(=O)NCC(=O)NCC(=O)NCC(=O)N[C@@H](CO)C(=O)N[C@H](CCCCN)C(=O)N[C@H](CCCCN)C(=O)N[C@H](CCCCN)C(=O)N[C@@H](CCCCNC(=O)CCCC[C@@H]1SC[C@@H]2NC(=O)N[C@@H]21)C(N)=O)C(C)C [Y12y] (Ac-YEQDPWGVRYW[dY]GGGS[dK][dK][dK]K(Biotin)-NH2) | did not improve serum stability at the W10/W11 site | –
CC(=O)N[C@@H](Cc1ccc(O)cc1)C(=O)N[C@@H](CCC(=O)O)C(=O)N[C@@H](CCC(N)=O)C(=O)N[C@@H](CC(=O)O)C(=O)N1CCC[C@H]1C(=O)N[C@@H](Cc1c[nH]c2ccccc12)C(=O)NCC(=O)N[C@H](C(=O)N[C@@H](CCCCN)C(=O)N[C@H](Cc1c[nH]c2ccccc12)C(=O)N[C@@H](Cc1c[nH]c2ccccc12)C(=O)N[C@@H](Cc1ccc(O)cc1)C(=O)NCC(=O)NCC(=O)NCC(=O)N[C@@H](CO)C(=O)N[C@@H](CCCCN)C(=O)N[C@@H](CCCCN)C(=O)N[C@@H](CCCCN)C(=O)N[C@@H](CCCCNC(=O)CCCC[C@@H]1SC[C@@H]2NC(=O)N[C@@H]21)C(N)=O)C(C)C [W10w] (Ac-YEQDPWGVK[dW]WYGGGSKKKK(Biotin)-NH2) | effective protection against endolytic cleavage at the W10/W11 site | –
CC(=O)N[C@@H](Cc1ccc(O)cc1)C(=O)N[C@@H](CCC(=O)O)C(=O)N[C@@H](CCC(N)=O)C(=O)N[C@@H](CC(=O)O)C(=O)N1CCC[C@H]1C(=O)N[C@@H](Cc1c[nH]c2ccccc12)C(=O)NCC(=O)N[C@H](C(=O)N[C@@H](CCCCN)C(=O)N[C@@H](Cc1c[nH]c2ccccc12)C(=O)N[C@@H](Cc1c[nH]c2ccccc12)C(=O)N[C@@H](Cc1ccc(O)cc1)C(=O)NCC(=O)NCC(=O)NCC(=O)N[C@@H](CO)C(=O)N[C@@H](CCCCN)C(=O)N[C@@H](CCCCN)C(=O)N[C@@H](CCCCN)C(=O)N[C@@H](CCCCNC(=O)CCCC[C@@H]1SC[C@@H]2NC(=O)N[C@@H]21)C(N)=O)C(C)C [AcM2pepBiotin] (Ac-YEQDPWGVKWWYGGGSKKKK(Biotin)-NH2) | – | overall serum stability [3]: did not improve the overall serum stability; resistance to N-terminal (exolytic) degradation in serum [3]: resistant to N-terminal degradation
YEQDPWGVKWWYGGGSKKK(k(N3)-sulfoCy5) [M2pep-sulfoCy5] | – | intratumoral selectivity to M2-like TAMs over M1-like TAMs and CD11b- cells [1]: selectivity to M2-like TAMs over M1-like TAMs and non-TAM CD11b^- cells was observed
CC(=O)N[C@@H](Cc1ccc(O)cc1)C(=O)N[C@@H](CCC(=O)O)C(=O)N[C@@H](CCC(N)=O)C(=O)N[C@@H](CC(=O)O)C(=O)N1CCC[C@H]1C(=O)N[C@@H](Cc1c[nH]c2ccccc12)C(=O)NCC(=O)N[C@H](C(=O)N[C@@H](CCCNC(=N)N)C(=O)N[C@@H](Cc1c[nH]c2ccccc12)C(=O)N[C@@H](Cc1c[nH]c2ccccc12)C(=O)N[C@@H](Cc1ccc(O)cc1)C(=O)NCC(=O)NCC(=O)NCC(=O)N[C@@H](CO)C(=O)N[C@@H](CCCCN)C(=O)N[C@@H](CCCCN)C(=O)N[C@@H](CCCCN)C(=O)N[C@@H](CCCCNC(=O)CCCC[C@@H]1SC[C@@H]2NC(=O)N[C@@H]21)C(N)=O)C(C)C [K9R] (Ac-YEQDPWGVRWWYGGGSKKKK(Biotin)-NH2) | did not confer protection at the W10/W11 site | –
CC(=O)N[C@@H](Cc1ccc(O)cc1)C(=O)N[C@@H](CCC(=O)O)C(=O)N[C@@H](CCC(N)=O)C(=O)N[C@@H](CC(=O)O)C(=O)N1CCC[C@H]1C(=O)N[C@@H](Cc1c[nH]c2ccccc12)C(=O)NCC(=O)N[C@H](C(=O)N[C@@H](CCCNC(=N)N)C(=O)N[C@@H](Cc1ccc(O)cc1)C(=O)N[C@@H](Cc1c[nH]c2ccccc12)C(=O)N[C@@H](Cc1ccc(O)cc1)C(=O)NCC(=O)NCC(=O)NCC(=O)N[C@@H](CO)C(=O)N[C@H](CCCCN)C(=O)N[C@H](CCCCN)C(=O)N[C@H](CCCCN)C(=O)N[C@@H](CCCCNC(=O)CCCC[C@@H]1SC[C@@H]2NC(=O)N[C@@H]21)C(N)=O)C(C)C [AcM2pep(RY)Biotin] (Ac-YEQDPWGVRYWYGGGS[dK][dK][dK]K(Biotin)-NH2) | did not improve serum stability at the W10/W11 site | –
